Source: ChEMBL document CHEMBL3600344, “Novel thiourea-based sirtuin inhibitory warheads” (Bioorg Med Chem Lett, 2015)
Peptide text beside a SMILES is read from it.

What was measured:
[1] = target: T1, NAD-dependent protein deacetylase sirtuin-1 (Homo sapiens, UniProt Q96EB6); assay: Inhibition of human His6 or GST-tagged SIRT1 using H2N-HK-(Nepsilon-acetyl-lysine)-LM-COOH as substrate after 10 mins by HPLC analysis
T1 sequence (Q96EB6 whole entry): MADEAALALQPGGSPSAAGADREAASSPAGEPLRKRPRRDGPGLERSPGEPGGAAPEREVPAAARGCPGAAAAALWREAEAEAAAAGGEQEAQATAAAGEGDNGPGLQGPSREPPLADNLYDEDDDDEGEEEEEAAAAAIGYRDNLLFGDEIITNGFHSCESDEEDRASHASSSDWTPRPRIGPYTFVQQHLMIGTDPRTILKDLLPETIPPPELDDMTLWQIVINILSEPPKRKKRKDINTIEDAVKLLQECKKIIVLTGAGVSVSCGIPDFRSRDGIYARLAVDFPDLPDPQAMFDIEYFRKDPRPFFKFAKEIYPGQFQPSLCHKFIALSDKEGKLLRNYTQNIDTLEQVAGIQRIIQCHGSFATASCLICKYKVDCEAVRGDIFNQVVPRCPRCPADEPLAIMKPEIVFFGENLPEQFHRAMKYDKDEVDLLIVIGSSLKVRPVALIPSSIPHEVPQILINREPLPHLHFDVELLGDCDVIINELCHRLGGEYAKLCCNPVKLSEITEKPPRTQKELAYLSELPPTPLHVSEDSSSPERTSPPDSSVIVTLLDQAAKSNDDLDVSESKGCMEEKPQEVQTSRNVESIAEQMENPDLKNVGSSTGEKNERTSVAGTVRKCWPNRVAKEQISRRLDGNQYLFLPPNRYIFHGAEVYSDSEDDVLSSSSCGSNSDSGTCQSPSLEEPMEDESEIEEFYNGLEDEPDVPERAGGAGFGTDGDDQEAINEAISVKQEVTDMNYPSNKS

[2] = Stability of the compound assessed as Streptomyces griseus pronase-mediated degradation at 160 uM measured within 3 mins by HPLC analysis; format: ADME; settings: 0.05 h
Summary of the method: (§1)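 Compound incubated with pronase (broad-specificity protease mixture), percent compound remaining followed over time up to 60 min; a control peptide incubated under the same condition.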

[3] = target: NAD-dependent protein deacylase sirtuin-5, mitochondrial (Homo sapiens, UniProt Q9NXA8); assay: Inhibition of human SIRT5 using CH3CONH-AR-(Nepsilon-succinyl-lysine)-ST-CONH2 as substrate after 5 mins by HPLC analysis
[4] = target: T2, NAD-dependent protein deacetylase sirtuin-2 (Homo sapiens, UniProt Q8IXJ6); assay: Inhibition of human His6-tagged SIRT2 using H2N-HK-(Nepsilon-acetyl-lysine)-LM-COOH as substrate after 10 mins by HPLC analysis
T2 sequence (Q8IXJ6 whole entry): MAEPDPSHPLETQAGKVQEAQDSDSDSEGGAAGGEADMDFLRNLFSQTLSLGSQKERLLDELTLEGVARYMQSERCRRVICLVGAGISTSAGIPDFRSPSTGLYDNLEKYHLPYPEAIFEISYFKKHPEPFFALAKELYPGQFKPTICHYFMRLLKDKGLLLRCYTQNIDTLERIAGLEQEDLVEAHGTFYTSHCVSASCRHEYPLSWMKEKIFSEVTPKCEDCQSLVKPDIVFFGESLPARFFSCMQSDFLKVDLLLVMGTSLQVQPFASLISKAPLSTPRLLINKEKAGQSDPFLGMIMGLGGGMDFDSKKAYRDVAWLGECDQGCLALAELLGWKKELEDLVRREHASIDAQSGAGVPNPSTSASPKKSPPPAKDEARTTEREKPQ

[5] = target: T3, NAD-dependent protein deacetylase sirtuin-3, mitochondrial (Homo sapiens, UniProt Q9NTG7); assay: Inhibition of human His6-tagged SIRT3 using H2N-HK-(Nepsilon-acetyl-lysine)-LM-COOH as substrate after 8 mins by HPLC analysis
T3 sequence (Q9NTG7 whole entry): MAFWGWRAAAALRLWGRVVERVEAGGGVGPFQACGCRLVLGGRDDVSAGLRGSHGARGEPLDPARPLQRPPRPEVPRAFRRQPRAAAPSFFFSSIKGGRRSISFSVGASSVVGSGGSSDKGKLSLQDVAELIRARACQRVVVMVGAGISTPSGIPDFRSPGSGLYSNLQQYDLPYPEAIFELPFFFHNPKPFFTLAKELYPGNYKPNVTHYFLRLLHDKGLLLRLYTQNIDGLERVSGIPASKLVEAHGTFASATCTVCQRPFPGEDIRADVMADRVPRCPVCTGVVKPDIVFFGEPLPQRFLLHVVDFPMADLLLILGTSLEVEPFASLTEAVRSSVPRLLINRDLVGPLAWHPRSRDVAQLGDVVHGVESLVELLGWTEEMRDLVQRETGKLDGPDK

[6] = Antioxidant activity assessed as inhibition of superoxide radical anion generation at 200 uM after 5 mins in presence of NBT and NADH relative to control; format: physicochemical
[7] = target: NAD-dependent protein deacylase sirtuin-6 (Homo sapiens, UniProt Q8N6T7); assay: Inhibition of human SIRT6 using H2N-EALPK-(Nepsilon-myristoyl-lysine)-TGGPQ-CONH2 as substrate after 12 mins by HPLC analysis
[8] = Stability of the compound assessed as Streptomyces griseus pronase-mediated degradation by measuring compound remaining at 160 uM after 60 mins by HPLC analysis; format: ADME; settings: read-out: Stability; summary of the method: as §1

NAD-dependent protein deacylase sirtuin-5, mitochondrial, sequence (Q9NXA8 whole entry): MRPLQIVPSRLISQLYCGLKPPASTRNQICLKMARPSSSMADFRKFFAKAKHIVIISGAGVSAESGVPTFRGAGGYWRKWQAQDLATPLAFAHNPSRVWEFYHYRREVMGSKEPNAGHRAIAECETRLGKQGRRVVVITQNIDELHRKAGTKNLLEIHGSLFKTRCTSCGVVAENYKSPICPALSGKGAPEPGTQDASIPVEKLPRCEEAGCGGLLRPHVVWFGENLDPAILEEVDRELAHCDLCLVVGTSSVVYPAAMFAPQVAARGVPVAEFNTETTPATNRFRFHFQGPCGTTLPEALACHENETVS
NAD-dependent protein deacylase sirtuin-6, sequence (Q8N6T7 whole entry): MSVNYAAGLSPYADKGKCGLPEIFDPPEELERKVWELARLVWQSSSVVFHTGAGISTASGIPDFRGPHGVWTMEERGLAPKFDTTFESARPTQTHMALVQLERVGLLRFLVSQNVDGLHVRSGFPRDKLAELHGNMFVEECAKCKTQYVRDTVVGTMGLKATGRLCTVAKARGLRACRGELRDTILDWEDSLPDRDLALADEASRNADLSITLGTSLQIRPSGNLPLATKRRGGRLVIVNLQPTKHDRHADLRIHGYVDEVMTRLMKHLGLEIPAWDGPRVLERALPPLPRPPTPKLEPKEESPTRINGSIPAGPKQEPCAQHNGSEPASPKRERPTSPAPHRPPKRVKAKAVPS

## CC(=O)NCCCC[C@H](NC(=O)[C@H](CCCCNC(=S)Nc1ccccc1)NC(=O)[C@H](CCCCNC(C)=O)NC(C)=O)C(N)=O
[1]
  IC50: 62.9 µM

## CSCC[C@H](NC(=O)[C@H](CC(C)C)NC(=O)[C@H](CCCCNC(C)=O)NC(=O)[C@H](CCCCN)NC(=O)[C@@H](N)Cc1cnc[nH]1)C(=O)O (H-HKK(Ac)LM-OH)
[2]
  Stability: Unstable

## CC(=O)NCCCC[C@H](NC(=O)[C@H](CCCCNC(=S)NCC(=O)O)NC(=O)[C@H](CCCCNC(C)=O)NC(C)=O)C(N)=O
[3]
  IC50: > 100 µM

## CC(=O)NCCCC[C@H](NC(=O)[C@H](CCCCNC(=S)NCCCC(=O)O)NC(=O)[C@H](CCCCNC(C)=O)NC(C)=O)C(N)=O
[3]
  IC50: > 100 µM

## CC(=O)NCCCC[C@H](NC(=O)[C@H](CCCCNC(N)=S)NC(=O)[C@H](CCCCNC(C)=O)NC(C)=O)C(N)=O
[1]
  IC50: 49.9 µM
[4]
  IC50: 30.4 µM
[5]
  IC50: 5.4 µM

## CC(=O)NCCCC[C@H](NC(=O)[C@H](CCCCNC(C)=S)NC(=O)[C@H](CCCCNC(C)=O)NC(C)=O)C(N)=O
[6]
  inhibition (INH): 6%

## CC(=O)NCCCC[C@H](NC(=O)[C@H](CCCCNC(=S)NCCC(=O)O)NC(=O)[C@H](CCCCNC(C)=O)NC(C)=O)C(N)=O
[3]
  IC50: 5 µM
[7]
  IC50: 2400 µM

## CNC(=S)NCCCC[C@H](NC(=O)[C@H](CCCCNC(C)=O)NC(C)=O)C(=O)N[C@@H](CCCCNC(C)=O)C(N)=O
[1]
  IC50: 5.6 µM
[6]
  inhibition (INH): 50%
[4]
  IC50: 1.65 µM
[5]
  IC50: 2.2 µM
[8]
  remaining at 1 h, 160 µM: 88%
